Hits are enriched below; roughly 0.41% of the tested compounds scored in any of these assays.
T cell HTS: modulates CD8 T cell binding to vesicles; 2C CD8+ T cell-vesicle binding, flow cytometry; hits give low values; response (vesicle binding), % at 7 µM; hit rate 0.068% among 330,000; AID 2052;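 active = response, share of CD8 T cells binding vesicles, and their 90th percentile fluorescence all below set limits, cut at about 80% in these data, passing the limit was not always enough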;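 note: values below 100% mean blocked vesicle binding to the CD8+ T cells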
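Incubation: binding step 1.5 h, 37 °C, antibody labelling 20 min, ice; system: murine 2C transgenic CD8+ T lymphocytes; technique: cytometric PE anti-B7-1 and Alexa647 anti-CD8 signals after 1% paraformaldehyde fixation; also added: QL9-charged Drosophila Ld/ICAM-1/B7-1 vesicles; control set: naked versus QL9-loaded vesicles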
S1P3 antagonist: blocks the human S1P3 receptor; Q99500; CHO S1P3 NFAT-BLA reporter, FRET fluorescence, antagonist mode; inhibition, % at 4.98 µM; hit rate 0.27% among 170,000;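 active = inhibition above the plate cutoff, the mean inhibition of test wells on that plate plus 3 SD, cut at about 28% in these data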;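 note: cells challenged with S1P at its EC80 of 0.8 µM; blue over green emission ratio from cleaved BLA substrate after 4 h stimulation; 0% = S1P-stimulated wells and 100% = unstimulated DMSO-only wells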
Target sequence (Q99500 whole entry, looked up): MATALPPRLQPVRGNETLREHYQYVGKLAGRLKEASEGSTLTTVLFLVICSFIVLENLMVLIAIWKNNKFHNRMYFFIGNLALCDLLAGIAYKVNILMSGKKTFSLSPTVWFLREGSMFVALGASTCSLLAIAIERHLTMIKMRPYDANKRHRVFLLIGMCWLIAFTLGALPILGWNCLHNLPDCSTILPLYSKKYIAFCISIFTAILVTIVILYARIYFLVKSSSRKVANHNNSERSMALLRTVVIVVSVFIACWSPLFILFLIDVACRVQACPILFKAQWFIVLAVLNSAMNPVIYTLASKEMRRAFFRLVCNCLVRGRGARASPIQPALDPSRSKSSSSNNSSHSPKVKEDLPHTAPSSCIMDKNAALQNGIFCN
Yeast superoxide: caloric restriction mimetics inhibiting age-related superoxide in yeast; S. cerevisiae aged cells, superoxide DHE fluorescence; hits give low values; superoxide response (% of plate mean), % at 10 µM; hit rate 0.18% among 330,000;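 active = superoxide response under a set limit, about three screen SD below normal, cut at about 65% in these data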;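 note: yeast aged for seven days with compound at 30 °C before DHE staining; 100% = average MFI of all compound-treated wells on the plate with controls excluded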
Superoxide pick: yeast aging superoxide inhibition, cherry pick confirmation | shares compounds with Yeast superoxide | S. cerevisiae aging, superoxide DHE fluorescence; hits give low values | superoxide response (% of plate), % at 10 µM | hit rate 1% among 850 | AID 434994;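 active = superoxide signal below 65% of the plate average of sample wells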;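 note: cells aged with compound for 7 days at 30 degrees C before staining; 100% equals mean DHE fluorescence of all compound wells on the plate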
DHE counter: DHE fluorescence interference, counter-screen artifact; shares compounds with Yeast superoxide; S. cerevisiae BY4741, flow cytometry; hits give low values; fluorescence response, % at 10 µM; 850 tested, under 10 active; AID 435000;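 active = fluorescence response below 15%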;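 note: percent of the mean fluorescence averaged over all compound wells on the plate; lower means stronger quenching of DHE signal or ROS scavenging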
Active calls of the source: *; i = inactive; nt = no result shown.

SMILES	T cell HTS	S1P3 antagonist	Yeast superoxide	Superoxide pick	DHE counter
CCN(CC)S(=O)(=O)c1cc(OC)c(Cl)cc1Cl	237	nt	58*	98	101
COC(=O)CSc1nnc(-c2ccc(OC)c(OC)c2)o1	225	-14	95	113	102
Cc1ccccc1C(=O)NCC(=O)OCCCOC(=O)CNC(=O)c1ccccc1C	491	nt	69	nt	nt
O=C(O)COc1ccc(S(=O)(=O)NCCc2ccccc2)cc1	i	-28	95	nt	nt
COc1ccc(C)cc1N(C(=O)c1cccc(F)c1)c1nc2ccccc2s1	i	-2	48*	97	108
CCC(=Nc1ccccc1O)C1=C(O)CC(c2ccccc2)CC1=O (stereo not given)	380	12	62*	70	98
CC(C)(C)c1ccc(C(=O)C2CCCN(C(=O)CN3CCCC3=O)C2)cc1 (stereo not given)	272	-5	111	nt	nt
C=CCOc1ccccc1CN1CCC(Oc2ccc(C(=O)N3CCCC3)cc2)CC1	228	nt	65*	117	111
COc1ccccc1N(CC(=O)NCCSCc1cccc(C)c1)S(=O)(=O)c1ccccc1	209	nt	99	nt	nt
CCCCCC(=O)NC(=S)Nc1cccc(C(C)=O)c1	378	-5	60*	101	94
CCOc1ccc(NS(=O)(=O)c2ccc(N)cc2)cc1	233	nt	101	98	90
CCCCN(C)C(=O)c1cn(CC)c2ccc(S(=O)(=O)N(C)C)cc2c1=O	227	3	98	nt	nt
CC(C)CCC(CCNCc1ccccn1)c1ccc(Cl)cc1 (stereo not given)	63	nt	48*	107	109
COCCN1CCN(C(=O)C2CCC(=O)N(Cc3ccccc3OC)C2)CC1 (stereo not given)	154	nt	104	nt	nt
O=C(c1ccccc1)N1CCN(c2ccc(Cl)cc2)CC1	534	-42	85	90	90
COc1cc(/C=C2\CC(C(C)(C)C)C/C(=C\c3cc(OC)c(OC)c(OC)c3)C2=O)cc(OC)c1OC (stereo not given)	279	nt	57*	95	91
CC(c1ccco1)N(C(=O)c1ccccc1NS(=O)(=O)c1ccc(Cl)c([N+](=O)[O-])c1)c1ccccn1 (stereo not given)	265	-1	65*	97	88
CC1CCc2sc(C(=O)NNS(=O)(=O)c3ccc(F)c(F)c3F)cc2C1 (stereo not given)	435	nt	93	nt	nt
COc1ccc(F)cc1S(=O)(=O)Nc1cc2c3c(c1)CC(=O)N3CCC2	137	nt	102	nt	nt
CC(C)(C)c1ccc(-c2n[nH]c(=S)n2/N=C/c2ccncc2)cc1	189	4	43*	115	127
CC(C)CN(C(=O)Cn1nnc(-c2ccc(F)cc2)n1)C1CCS(=O)(=O)C1 (stereo not given)	0	nt	103	nt	nt
CCc1ccc(C(=O)Nc2ccc3c(c2)n(C)c(=O)n3C)cc1	219	nt	97	nt	nt
O=C1c2oc3ccccc3c(=O)c2C(c2cccc(Br)c2)N1Cc1ccco1 (stereo not given)	412	12	119	nt	nt
CC(C(=O)O)n1nc(-c2ccccc2)c2ccccc21 (stereo not given)	238	nt	110	nt	nt
COc1cccc(-c2nnc(SCC(=O)Nc3cc(C)on3)o2)c1	164	-13	114	nt	nt
SMILES	T cell HTS	S1P3 antagonist	Yeast superoxide	Superoxide pick	DHE counter
CCCCNC(=O)c1cccc(S(=O)(=O)N2CC3(C)CC2CC(C)(C)C3)c1 (stereo not given)	142	nt	88	nt	nt
CCn1c(SCC(=O)N2CCN(S(=O)(=O)c3ccccc3)CC2)nnc1-c1cccs1	689	-1	63*	101	92
Cc1cc(=O)[nH]c(SCCCOc2ccc(F)cc2)n1	396	nt	90	nt	nt
O=C(CNC(=O)c1ccccc1)NCC(=O)OCc1ccccc1Cl	455	-11	109	nt	nt
Cc1ccc(OCC(=O)N(C)CC(=O)Nc2ccccc2Cl)c([N+](=O)[O-])n1	138	nt	112	nt	nt
CN(C)c1ccc(S(=O)(=O)N2CCCCC2)cc1NC(=O)CCNC(=O)c1ccc(Cl)cc1	476	nt	95	nt	nt
Cc1ccc(C(=O)N2CCN(c3cccc(Cl)c3)CC2)cc1C	422	-27	103	109	100
O=C(CN1CCN(c2ccccn2)CC1)Nc1ccccc1Br	401	nt	94	108	99
Cc1cc(-c2nnc(SCC(=O)Nc3ccccc3)n2C)no1	211	-1	58*	104	115
CCn1c2ccc(/C(C)=N\O)cc2c2cc(/C(C)=N\O)ccc21	130	nt	91	112	81
Nc1ncn(CC(=O)c2ccccc2)n1	306	-17	106	nt	nt
Cc1cc(C(=O)COc2cccnc2[N+](=O)[O-])c(C)n1-c1ccccc1	296	-8	58*	123	129
O=C(N/N=C/c1ccccc1)c1[nH]ncc1Br	282	-21	94	nt	nt
CC1Cc2ccccc2N1C(=O)CN1C(=O)NC2(CCCCC2)C1=O (stereo not given)	488	nt	81	nt	nt
COc1ccc(-c2nnc(SCC(=O)N3CCOCC3)o2)cc1OC	354	-31	133	nt	nt
COc1cccc(-c2nnc(SCC(=O)Nc3ccc(OC)c(OC)c3)n2N)c1	257	-7	104	111	99
COc1ccc(C)cc1NC(=O)CN1CCN(c2ccccn2)CC1	200	nt	103	107	93
COc1ccc(C)cc1S(=O)(=O)Nc1ccc(F)cc1	361	1	111	115	96
O=C(CN1CCN(c2ccccn2)CC1)Nc1cc(F)ccc1F	593	nt	107	103	100
CCOC(=O)N1CCN(S(=O)(=O)N2CCCC(C(=O)NCCCN3CCCCC3)C2)CC1 (stereo not given)	290	nt	106	nt	nt
COc1ccc(CCNC(=O)C(=O)NCC2OCCN2S(=O)(=O)c2cc(F)ccc2F)cc1 (stereo not given)	179	nt	98	nt	nt
CSc1ncc(Cl)c(C(=O)Nc2ccc(C)c(C)c2)n1	185	nt	65*	99	114
Cc1cccc(C)c1NC(=O)CN1CCN(CC(=O)NCC2(N3CCCCC3)CCCCC2)CC1	i	nt	90	nt	nt
O=C(CCNC(=O)c1ccc(Br)cc1)OCc1ccccc1Cl	445	nt	63*	115	115
Cc1nc2c(-c3ccccc3)c(C)nn2c(N)c1-c1ccccc1	161	nt	116	nt	nt
SMILES	T cell HTS	S1P3 antagonist	Yeast superoxide	Superoxide pick	DHE counter
O=C(CSc1nnnn1-c1cccc(O)c1)NC1CC1	460	nt	96	nt	nt
CCOC(=O)C1CCN(C(=O)COC(=O)c2oc3ccccc3c2C)CC1	74	nt	94	nt	nt
CCN(c1ccc(OC)cc1)S(=O)(=O)c1cc(-c2cc(C)no2)ccc1OC	237	nt	63*	103	91
O=C1NC(Cc2ccccc2)c2nc3ccccc3c(=O)n2-c2ccc(Cl)cc21 (stereo not given)	258	nt	108	nt	nt
NS(=O)(=O)c1ccc(CCNc2ccccc2[N+](=O)[O-])cc1	237	nt	93	nt	nt
Cc1cccc(-c2cc3nc(C)cc(C)n3n2)c1	175	15	109	nt	nt
COC(=O)CNC(=O)C1CC(=O)N(CCc2ccc(F)cc2)C1 (stereo not given)	186	nt	101	nt	nt

Screening data deposited in PubChem BioAssay by several laboratories.
